{"source": "ChEMBL document CHEMBL5046274", "about": "“Identification and Optimization of Novel Small-Molecule Cas9 Inhibitors by Cell-Based High-Throughput Screening” (J Med Chem, 2022)", "key": {"[1]": {"experiment": "Inhibition of Streptococcus pyogenes Cas9 by Cas9 cleavage assay", "method_in_brief": "(§1)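 Recombinant SpyCas9 (5 nM) preincubated with compound in DMSO (final 5% v/v) for 15 min at 37 °C in PBS + 10 mM MgCl2 + 0.02% Triton X-100. Then 6 nM preformed crRNA/tracrRNA gRNA for 5 min, then 1 nM PCR-amplified target DNA for 30 min. Quenched with proteinase K, run on a 1% agarose gel, bands quantified by densitometry. Run in triplicate; IC50 from a four-parameter logistic fit.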"}, "[2]": {"tested_on": "Streptococcus pyogenes", "experiment": "Inhibition of Streptococcus pyogenes Cas9 assessed as inhibition of Csp9:gRNA complex formation at 200 uM by EMSA assay", "method_in_brief": "(§2)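 EMSA in PBS + 10 mM MgCl2 + 0.02% Triton X-100. Compound incubated with 200 nM apo-SpyCas9 for 5 min at 37 °C, then 200 nM Atto550-labelled crRNA/tracrRNA gRNA added for 15 min. Complexes resolved on a 6% TBE gel and visualised by fluorescence.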"}, "[3]": {"tested_on": "Streptococcus pyogenes", "experiment": "Inhibition of Streptococcus pyogenes Cas9 assessed as inhibition of Csp9:gRNA complex formation"}, "[4]": {"tested_on": "Streptococcus pyogenes", "experiment": "Inhibition of Streptococcus pyogenes apo-Cas9 assessed as inhibition of Csp9:gRNA complex formation at 10 to 200 uM by EMSA assay", "details": "dose 10-200 µM", "method_in_brief": "as §2"}, "[5]": {"tested_on": "Streptococcus pyogenes", "experiment": "Binding affinity to Streptococcus pyogenes Cas9 by 1D 1H-NMR-WaterLOGSY spectrum analysis", "method_in_brief": "(§3)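 NMR ligand-binding on apo-SpyCas9 with standard pulse sequences. For WaterLOGSY, bound ligands give signals of opposite (negative) phase to non-binders. Alanine is added to the cocktail at the ligand concentration as a phasing reference.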"}, "[6]": {"tested_on": "Streptococcus pyogenes", "experiment": "Binding affinity to Streptococcus pyogenes Cas9 by 1H-19F-(CPMG)-NMR analysis", "method_in_brief": "as §3"}, "[7]": {"tested_on": "Streptococcus pyogenes", "experiment": "Inhibition of Streptococcus pyogenes Cas9 at 200 microM by Cas9 cleavage assay", "method_in_brief": "as §1"}, "[8]": {"tested_on": "Streptococcus pyogenes", "experiment": "Inhibition of Streptococcus pyogenes Cas9 at 500 microM by Cas9 cleavage assay", "method_in_brief": "as §1"}, "[9]": {"tested_on": "Streptococcus pyogenes", "experiment": "Inhibition of Streptococcus pyogenes Cas9 assessed as inhibition of Csp9:gRNA complex formation at 200 to 500 uM", "details": "dose 200-500 µM"}}, "note": "Calls of active or inactive are those of the source. No cut-off for these calls is given here.", "data": [{"molecule": "Cc1cc(NS(=O)(=O)c2cccc(-c3ccccc3)c2)no1", "values": [{"measurement": "IC50", "setting": "[1]", "value": 129, "unit": "µM"}]}, {"molecule": "Cc1cc(NS(=O)(=O)c2cc(-c3ccc(Cl)c(Cl)c3)cc(C(F)(F)F)c2)no1", "values": [{"measurement": "inhibition", "setting": "[2]", "value": "Active"}, {"measurement": "inhibition", "setting": "[3]", "value": "Active"}, {"measurement": "inhibition", "setting": "[4]", "value": "Active"}, {"measurement": "Activity", "setting": "[5]", "value": "Active"}, {"measurement": "Activity", "setting": "[6]", "value": "Active"}, {"measurement": "IC50", "setting": "[1]", "value": 7.02, "unit": "µM"}]}, {"molecule": "Cc1cc(NS(=O)(=O)c2ccc(-c3ccccc3)cc2)no1", "values": [{"measurement": "IC50", "setting": "[1]", "value": 189, "unit": "µM"}]}, {"molecule": "Cc1ccnc(NS(=O)(=O)c2cc(-c3nc(C)c(C(=O)N4CCC(C)CC4)s3)n(C)c2C)c1", "values": [{"measurement": "Activity", "setting": "[7]", "value": "inactive"}]}, {"molecule": "Cc1cc(NS(=O)(=O)c2cccc(-c3ccc(Cl)c(Cl)c3)c2)no1", "values": [{"measurement": "IC50", "setting": "[1]", "value": 14, "unit": "µM"}]}, {"molecule": "Oc1c(C(c2ccccn2)N2CCC(Cc3ccccc3)CC2)cc(Cl)c2cccnc12", "note": "(configuration not stated)", "values": [{"measurement": "Activity", "setting": "[8]", "value": "Active"}]}, {"molecule": "Cc1cc(NS(=O)(=O)c2cc(-c3nc(C)c(C(=O)N4CCC(C)CC4)s3)n(C)c2C)no1", "values": [{"measurement": "inhibition", "setting": "[9]", "value": "Active"}, {"measurement": "Activity", "setting": "[8]", "value": "Active"}, {"measurement": "IC50", "setting": "[1]", "value": 246, "unit": "µM"}]}, {"molecule": "CC1CCN(C(=O)c2cccc(-c3ccccc3)c2)CC1", "values": [{"measurement": "IC50", "setting": "[1]", "value": 28, "unit": "µM"}]}, {"molecule": "CC1CCN(C(=O)c2cccc(-c3ccc(C(F)(F)F)cc3)c2)CC1", "values": [{"measurement": "IC50", "setting": "[1]", "value": 28, "unit": "µM"}]}, {"molecule": "Cc1cc(NS(=O)(=O)c2ccc(-c3cccc(C(=O)N4CCC(C)CC4)c3)cc2)no1", "values": [{"measurement": "IC50", "setting": "[1]", "value": 223, "unit": "µM"}]}]}
